Converted amounts (≈) assume the structure as drawn.
Key:
Format in all cases: functional
Proteus mirabilis = assay: Minimum inhibitory concentration against aerobic organism Proteus mirabilis strain 2830; conditions: Proteus mirabilis; read-out: MIC
How it was run: (§1)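 Agar-dilution MIC in µg/mL against aerobic bacterial strains on tryptocase soy agar, with inoculum applied as spots. Most series used 10^5 cfu per spot, and a later series used 10^4 cfu per spot. In some tables, footnoted strains were instead tested on Mueller-Hinton or nutrient agar. β-Lactamase-producing strains are flagged.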

Streptococcus pyogenes = assay: Minimum inhibitory concentration against aerobic organism Streptococcus pyogenes strain 3124; conditions: Streptococcus pyogenes; read-out: MIC; how it was run: as §1
Enterobacter cloacae = assay: Minimum inhibitory concentration against aerobic organism Enterobacter cloacae strain 2646; conditions: Enterobacter cloacae; read-out: MIC; how it was run: as §1
Klebsiella aerogenes = assay: Minimum inhibitory concentration against aerobic organism Enterobacter aerogenes strain 2906; conditions: Klebsiella aerogenes; read-out: MIC; how it was run: as §1
Enterococcus faecalis = assay: Minimum inhibitory concentration against aerobic organism Streptococcus faecalis strain 2864; how it was run: as §1
Morganella morganii = assay: Minimum inhibitory concentration against aerobic organism Morganella morganii strain 2833; conditions: Morganella morganii; read-out: MIC; how it was run: as §1
Serratia marcescens = assay: Minimum inhibitory concentration against aerobic organism Serratia marcescens strain 2852; conditions: Serratia marcescens; read-out: MIC; how it was run: as §1
Escherichia coli = assay: MIC against aerobic organism Escherichia coli strain 2891; conditions: Escherichia coli; read-out: MIC; how it was run: as §1
Shigella = assay: Minimum inhibitory concentration against aerobic organism Shigella species strain 2880; conditions: Shigella; read-out: MIC; how it was run: as §1
Proteus vulgaris = assay: Minimum inhibitory concentration against aerobic organism Proteus vulgaris strain 2829; conditions: Proteus vulgaris; read-out: MIC; how it was run: as §1
Pseudomonas aeruginosa = assay: Minimum inhibitory concentration against aerobic organism Pseudomonas aeruginosa strain 2835; how it was run: as §1
Staphylococcus aureus = assay: Minimum inhibitory concentration against aerobic organism Staphylococcus aureus strain 2868; conditions: Staphylococcus aureus; read-out: MIC; how it was run: as §1
[1] = Minimum inhibitory concentration against aerobic organism Salmonella schottmuelleri strain 2837; conditions: Salmonella; read-out: MIC; how it was run: as §1
Klebsiella pneumoniae = assay: Minimum inhibitory concentration against aerobic organism Klebsiella pneumoniae strain 2882; conditions: Klebsiella pneumoniae; read-out: MIC; how it was run: as §1

MIC (Proteus mirabilis) [µg/mL] | MIC (Streptococcus pyogenes) [µg/mL] | MIC (Enterobacter cloacae) [µg/mL] | MIC (Klebsiella aerogenes) [µg/mL] | MIC (Enterococcus faecalis) [µg/mL] | MIC (Morganella morganii) [µg/mL] | MIC (Serratia marcescens) [µg/mL] | MIC (Escherichia coli) [µg/mL] | MIC (Shigella) [µg/mL] | MIC (Proteus vulgaris) [µg/mL] | MIC (Pseudomonas aeruginosa) [µg/mL] | MIC (Staphylococcus aureus) [µg/mL] | MIC [1] [µg/mL] | MIC (Klebsiella pneumoniae) [µg/mL] | Compound
> 128 | 32 (≈ 67 µM) | > 128 | > 128 | > 128 | > 128 | > 128 | > 128 | > 128 | > 128 | > 128 | > 128 | 128 (≈ 268 µM) | > 128 | COC(=O)c1c[n+](C)ccc1N[C@@H]1C(=O)N2C(C(=O)[O-])=C(CSc3nnnn3C)CS[C@H]12
> 128 | – | 0.125 (≈ 0.245 µM) | 32 (≈ 62.6 µM) | 128 (≈ 251 µM) | > 128 | > 128 | < 0.06 | < 0.06 | 32 (≈ 62.6 µM) | > 128 | 8 (≈ 15.7 µM) | < 0.06 | < 0.06 | CC(=O)OCC1=C(C(=O)[O-])N2C(=O)[C@@H](Nc3cc[n+](COCC(Cl)(Cl)Cl)cc3)[C@H]2SC1
> 128 | < 0.5 | 8 (≈ 15.7 µM) | 64 (≈ 126 µM) | > 128 | > 128 | > 128 | 4 (≈ 7.85 µM) | < 0.5 | > 128 | > 128 | 4 (≈ 7.85 µM) | 1 (≈ 1.96 µM) | 1 (≈ 1.96 µM) | Cn1nnnc1SCC1=C(C(=O)[O-])N2C(=O)[C@@H](Nc3cc[n+](CCc4ccccc4)cc3)[C@H]2SC1
> 128 | – | 16 (≈ 30.4 µM) | 128 (≈ 244 µM) | > 128 | > 128 | > 128 | 1 (≈ 1.9 µM) | 1 (≈ 1.9 µM) | 128 (≈ 244 µM) | > 128 | 16 (≈ 30.4 µM) | 1 (≈ 1.9 µM) | 2 (≈ 3.81 µM) | Cn1nnnc1SCC1=C(C(=O)[O-])N2C(=O)[C@@H](Nc3cc[n+](COCc4ccccc4)cc3)[C@H]2SC1
64 | 2 | 64 | 32 | > 128 | > 128 | > 128 | 4 | 2 | 1 | > 128 | 32 | 4 | 8 | Cn1nnnc1SCC1=C(C(=O)[O-])N2C(=O)[C@@H](Nc3cc[n+](CC(=O)[O-])cc3)[C@H]2SC1.[Na+]
> 128 | – | 8 (≈ 21.8 µM) | 64 (≈ 174 µM) | 128 (≈ 348 µM) | > 128 | > 128 | 1 (≈ 2.72 µM) | < 0.06 | 0.125 (≈ 0.34 µM) | 128 (≈ 348 µM) | 16 (≈ 43.5 µM) | < 0.06 | < 0.06 | O=C([O-])C1=CCS[C@@H]2[C@H](Nc3cc[n+](Cc4ccccc4)cc3)C(=O)N12
> 128 | < 0.06 | < 0.06 | 4 (≈ 7.73 µM) | > 128 | > 128 | 128 (≈ 247 µM) | < 0.06 | < 0.06 | 4 (≈ 7.73 µM) | > 128 | 4 (≈ 7.73 µM) | < 0.06 | 1 (≈ 1.93 µM) | Cn1nnnc1SCC1=C(C(=O)[O-])N2C(=O)[C@@H](Nc3cc[n+](COCC(F)(F)F)cc3)[C@H]2SC1
128 (≈ 246 µM) | 0.125 (≈ 0.24 µM) | 8 (≈ 15.4 µM) | 8 (≈ 15.4 µM) | > 128 | 128 (≈ 246 µM) | 128 (≈ 246 µM) | 0.25 (≈ 0.48 µM) | < 0.06 | 16 (≈ 30.7 µM) | > 128 | 32 (≈ 61.5 µM) | 0.125 (≈ 0.24 µM) | 1 (≈ 1.92 µM) | Cn1nnnc1SCC1=C(C(=O)[O-])N2C(=O)[C@@H](Nc3cc[n+](Cc4ccc(C#N)cc4)cc3)[C@H]2SC1
> 128 | 32 (≈ 70.5 µM) | > 128 | > 128 | > 128 | > 128 | > 128 | 2 (≈ 4.41 µM) | 8 (≈ 17.6 µM) | 1 (≈ 2.2 µM) | > 128 | > 128 | 4 (≈ 8.81 µM) | 64 (≈ 141 µM) | Cn1nnnc1SCC1=C(C(=O)[O-])N2C(=O)C(Nc3ccc(Cl)c[n+]3C)C2SC1 (stereo not given)
> 128 | 2 (≈ 5.5 µM) | > 128 | > 128 | > 128 | > 128 | > 128 | > 128 | 64 (≈ 176 µM) | < 0.5 | > 128 | 64 (≈ 176 µM) | 8 (≈ 22 µM) | 32 (≈ 88.1 µM) | CC(=O)OCC1=C(C(=O)[O-])N2C(=O)[C@@H](Nc3cc[n+](C)cc3)[C@H]2SC1
– | < 0.39 | > 100 | – | 12.5 (≈ 28.4 µM) | – | – | > 100 | 25 (≈ 56.8 µM) | – | – | 3.12 (≈ 7.08 µM) | 6.25 (≈ 14.2 µM) | > 100 | C[n+]1ccc(NC(C(=O)NC2C(=O)N3C2SC(C)(C)[C@@H]3C(=O)[O-])c2ccccc2)cc1 (stereo not given in full)
